Results on one compound are retold here after ChEMBL document CHEMBL1143109, “Discovery of novel orally active ureido NPY Y5 receptor antagonists” (Bioorg Med Chem Lett, 2008).

pKi: −log10 of the molar value.

The target in data set [1] is T1, Neuropeptide Y receptor type 5 (Rattus norvegicus) (UniProt Q63634).
T1 sequence (whole entry): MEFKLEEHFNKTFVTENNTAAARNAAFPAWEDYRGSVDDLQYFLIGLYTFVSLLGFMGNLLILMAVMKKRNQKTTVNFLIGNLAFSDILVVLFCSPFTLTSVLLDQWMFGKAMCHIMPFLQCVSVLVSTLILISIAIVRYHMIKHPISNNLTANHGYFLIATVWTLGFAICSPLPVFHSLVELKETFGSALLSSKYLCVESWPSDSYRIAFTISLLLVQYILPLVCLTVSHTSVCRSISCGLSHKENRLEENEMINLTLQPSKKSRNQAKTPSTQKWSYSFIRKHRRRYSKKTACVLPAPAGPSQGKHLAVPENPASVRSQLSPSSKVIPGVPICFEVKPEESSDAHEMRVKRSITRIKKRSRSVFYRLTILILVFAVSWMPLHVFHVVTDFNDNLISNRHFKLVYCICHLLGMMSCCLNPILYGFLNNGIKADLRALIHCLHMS
As to the kind of experiment: Antagonist activity at rat NPY Y5 receptor expressed in HEK293 cells assessed as inhibition of forskolin-stimulated cAMP production. The data set is classed as functional, cell-based. The essentials:
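HEK293 cells expressing rat NPY Y5 receptor. Functional antagonism measured as the ability to overcome NPY inhibition of forskolin-stimulated cAMP production; reported as Kb.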
For orientation: cAMP levels reflect the balance of adenylyl cyclase and phosphodiesterase activity.

Data set [2] deals with 5-hydroxytryptamine receptor 2B (Homo sapiens) (UniProt P41595). As to the kind of experiment: Inhibition of 5HT2B receptor at 10 uM. The procedure, abridged:
(§1)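 Counterscreen panel of 60 receptors, enzymes and ion channels; inhibition of binding measured at 10 µM.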

Data set [3] deals with T2, 5-hydroxytryptamine receptor 2C (Homo sapiens) (UniProt P28335).
T2 sequence (whole entry): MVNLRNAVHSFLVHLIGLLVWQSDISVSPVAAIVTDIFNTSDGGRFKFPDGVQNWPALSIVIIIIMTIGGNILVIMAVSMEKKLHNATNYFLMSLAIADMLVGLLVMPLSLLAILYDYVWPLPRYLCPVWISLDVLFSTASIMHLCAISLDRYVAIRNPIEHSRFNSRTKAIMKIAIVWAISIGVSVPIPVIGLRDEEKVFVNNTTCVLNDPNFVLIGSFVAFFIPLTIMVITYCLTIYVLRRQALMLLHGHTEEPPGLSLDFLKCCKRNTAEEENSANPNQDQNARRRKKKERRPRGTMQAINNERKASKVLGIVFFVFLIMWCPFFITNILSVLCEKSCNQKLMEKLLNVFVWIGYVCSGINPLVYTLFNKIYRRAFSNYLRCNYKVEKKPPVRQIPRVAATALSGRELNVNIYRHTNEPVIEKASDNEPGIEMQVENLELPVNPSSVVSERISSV
As to the kind of experiment: Inhibition of 5HT2C receptor at 10 uM. The essentials: as §1

The target of data set [4] is 5-hydroxytryptamine receptor 6 (Homo sapiens) (UniProt P50406). Description: Inhibition of 5HT6 receptor at 10 uM. The procedure, abridged:
as §1

Data set [5] has as its target Sodium-dependent dopamine transporter (Homo sapiens) (UniProt Q01959). As to the kind of experiment: Inhibition of dopamine transporter at 10 uM. The procedure, abridged: as §1
The subject of data set [6] is Rattus norvegicus. As to the kind of experiment: Reduction in body weight gain in po dosed Sprague-Dawley DIO rat after 28 days relative to control. The data set is classed as functional, organism-based. The essentials:
(§2)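 DIO rats weighing 700–800 g at start, n = 12/group, food and water ad libitum. Compound admixed into low fat diet for 28 days; delivered doses (1, 3 or 10 mg/kg/day) calculated from food consumption. Body composition by DEXA scanning, expressed as percent change from day 0 baseline; average plasma levels taken at the 10 mg/kg/day dose.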

Data set [7] is described as follows: Inhibition of sodium channel at 10 uM. The procedure, abridged: as §1
Data set [8] concerns the target 5-hydroxytryptamine receptor 7 (Homo sapiens) (UniProt P34969). Description: Inhibition of 5HT7 receptor at 10 uM. The procedure, abridged:
as §1

In data set [9] the target is Sodium-dependent noradrenaline transporter (Homo sapiens) (UniProt P23975). Description: Inhibition of norepinephrine transporter at 10 uM. The procedure, abridged: as §1
Sequence of Sodium-dependent noradrenaline transporter (Homo sapiens) (P23975 whole entry): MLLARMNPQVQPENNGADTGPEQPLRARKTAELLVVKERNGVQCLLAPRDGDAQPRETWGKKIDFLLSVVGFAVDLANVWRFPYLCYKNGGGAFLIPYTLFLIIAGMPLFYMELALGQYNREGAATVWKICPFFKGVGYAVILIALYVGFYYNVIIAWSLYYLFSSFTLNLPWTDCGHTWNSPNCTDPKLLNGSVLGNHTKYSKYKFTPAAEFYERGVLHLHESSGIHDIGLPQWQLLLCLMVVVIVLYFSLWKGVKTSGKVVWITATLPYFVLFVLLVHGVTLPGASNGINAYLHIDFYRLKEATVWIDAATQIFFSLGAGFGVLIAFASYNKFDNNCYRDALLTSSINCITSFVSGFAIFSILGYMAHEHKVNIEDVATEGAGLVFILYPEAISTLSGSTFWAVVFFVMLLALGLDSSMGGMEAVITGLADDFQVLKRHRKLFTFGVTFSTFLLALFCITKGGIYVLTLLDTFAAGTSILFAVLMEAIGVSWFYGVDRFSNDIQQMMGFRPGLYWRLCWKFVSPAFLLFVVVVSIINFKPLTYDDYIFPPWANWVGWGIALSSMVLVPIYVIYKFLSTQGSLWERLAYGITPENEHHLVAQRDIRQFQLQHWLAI
Data set [10] addresses 5-hydroxytryptamine receptor 5A (Homo sapiens) (UniProt P47898). Description: Inhibition of 5HT5A receptor at 10 uM. The procedure, abridged: as §1
In data set [11] the test system is Rattus norvegicus. Description: Reduction in food intake in Sprague-Dawley DIO rat at 10 mg/kg/day, po after 28 days relative to control. The class given is functional, organism-based. The procedure, abridged: as §2
The test system of data set [12] is Rattus norvegicus. As to the kind of experiment: Decrease in adipose mass in po dosed Sprague-Dawley DIO rat after 28 days. The data set is classed as functional, organism-based. The procedure, abridged:
as §2

The target in data set [13] is Neuropeptide Y receptor type 4 (Homo sapiens, UniProt P50391). Description: Binding affinity to human NPY Y4 receptor.
Sequence of Neuropeptide Y receptor type 4 (P50391 whole entry): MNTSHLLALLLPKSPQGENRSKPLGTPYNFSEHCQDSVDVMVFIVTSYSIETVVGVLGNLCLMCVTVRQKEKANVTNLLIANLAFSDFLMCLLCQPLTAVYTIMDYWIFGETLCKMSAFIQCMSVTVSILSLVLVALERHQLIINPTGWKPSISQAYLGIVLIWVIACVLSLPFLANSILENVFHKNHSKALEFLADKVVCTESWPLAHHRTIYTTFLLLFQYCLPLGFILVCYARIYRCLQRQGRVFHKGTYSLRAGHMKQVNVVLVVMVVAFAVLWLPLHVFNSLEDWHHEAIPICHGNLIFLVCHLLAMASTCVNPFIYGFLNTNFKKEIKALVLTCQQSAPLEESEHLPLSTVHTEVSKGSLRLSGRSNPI
A short description of data set [14]: Half life in iv dosed rat. The data set is classed as ADME, organism-based. To be noted: in vivo.
A short description of data set [15]: Inhibition of calcium channel at 10 uM. The procedure, abridged:
as §1

A short description of data set [16]: Drug level in plasma of Sprague-Dawley DIO rat at 10 mg/kg/day, po after 28 days. Also noted: route oral. The class given is ADME, organism-based. The procedure, abridged: as §2
The nature of data set [17]: Half life in Beagle dog. The data set is classed as ADME, organism-based, Canis lupus familiaris. To be noted: in vivo.
In data set [18] the target is Sodium-dependent serotonin transporter (Homo sapiens) (UniProt P31645). As to the kind of experiment: Inhibition of serotonin transporter at 10 uM. The essentials:
as §1

The target of data set [19] is T3, 5-hydroxytryptamine receptor 3A (Homo sapiens) (UniProt P46098).
T3 sequence (whole entry): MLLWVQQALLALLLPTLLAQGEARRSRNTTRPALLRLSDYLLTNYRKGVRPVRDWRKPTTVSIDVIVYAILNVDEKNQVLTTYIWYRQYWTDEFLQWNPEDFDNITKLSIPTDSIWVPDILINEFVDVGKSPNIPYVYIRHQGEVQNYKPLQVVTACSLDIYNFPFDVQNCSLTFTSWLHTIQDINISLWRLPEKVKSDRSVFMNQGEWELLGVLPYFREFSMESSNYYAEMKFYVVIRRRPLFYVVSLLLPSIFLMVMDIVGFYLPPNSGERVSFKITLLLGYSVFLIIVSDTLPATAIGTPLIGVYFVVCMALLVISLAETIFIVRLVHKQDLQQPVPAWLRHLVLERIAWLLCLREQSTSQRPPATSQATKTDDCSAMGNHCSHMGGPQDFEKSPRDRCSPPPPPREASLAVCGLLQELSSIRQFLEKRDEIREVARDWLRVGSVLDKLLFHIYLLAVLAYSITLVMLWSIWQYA
Description: Inhibition of 5HT3 receptor at 10 uM. The procedure, abridged: as §1

Data set [20] can be described thus: Bioavailability in po dosed rat. The class given is ADME, organism-based. The note with it: in vivo.
Data set [21] concerns the target T4, Neuropeptide Y receptor type 2 (Homo sapiens, UniProt P49146).
T4 sequence (P49146 whole entry): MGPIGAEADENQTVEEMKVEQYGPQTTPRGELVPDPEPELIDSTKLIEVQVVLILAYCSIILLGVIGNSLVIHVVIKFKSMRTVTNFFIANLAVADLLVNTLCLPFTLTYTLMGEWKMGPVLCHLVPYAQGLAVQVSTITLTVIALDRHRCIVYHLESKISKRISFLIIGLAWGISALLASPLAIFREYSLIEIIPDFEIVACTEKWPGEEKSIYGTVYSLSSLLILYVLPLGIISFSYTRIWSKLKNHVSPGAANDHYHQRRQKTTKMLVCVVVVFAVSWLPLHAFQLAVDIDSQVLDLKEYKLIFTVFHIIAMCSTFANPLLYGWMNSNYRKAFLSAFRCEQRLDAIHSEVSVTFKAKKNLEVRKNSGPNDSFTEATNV
Description: Binding affinity to human NPY Y2 receptor.

Data set [22] in a line: Bioavailability in Beagle dog. To be noted: in vivo. The class given is ADME, organism-based, Canis lupus familiaris.
Data set [23] relates to Rattus norvegicus. Description: Blockade of D-Trp[34]-NPY-induced food intake in po dosed rat. The class given is functional.

Sequence of 5-hydroxytryptamine receptor 6 (Homo sapiens) (P50406 whole entry): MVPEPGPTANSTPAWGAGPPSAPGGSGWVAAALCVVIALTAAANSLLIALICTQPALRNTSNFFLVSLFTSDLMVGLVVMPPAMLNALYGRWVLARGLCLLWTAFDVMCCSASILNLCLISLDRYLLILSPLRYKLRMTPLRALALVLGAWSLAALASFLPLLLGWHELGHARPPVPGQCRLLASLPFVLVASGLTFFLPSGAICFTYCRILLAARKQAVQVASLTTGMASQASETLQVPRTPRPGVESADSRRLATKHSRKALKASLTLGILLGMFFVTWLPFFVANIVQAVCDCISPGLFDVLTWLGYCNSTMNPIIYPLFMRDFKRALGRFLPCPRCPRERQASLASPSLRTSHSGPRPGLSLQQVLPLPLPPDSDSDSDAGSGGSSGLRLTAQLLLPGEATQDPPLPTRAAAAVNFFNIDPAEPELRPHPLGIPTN
Sequence of 5-hydroxytryptamine receptor 2B (Homo sapiens) (P41595 whole entry): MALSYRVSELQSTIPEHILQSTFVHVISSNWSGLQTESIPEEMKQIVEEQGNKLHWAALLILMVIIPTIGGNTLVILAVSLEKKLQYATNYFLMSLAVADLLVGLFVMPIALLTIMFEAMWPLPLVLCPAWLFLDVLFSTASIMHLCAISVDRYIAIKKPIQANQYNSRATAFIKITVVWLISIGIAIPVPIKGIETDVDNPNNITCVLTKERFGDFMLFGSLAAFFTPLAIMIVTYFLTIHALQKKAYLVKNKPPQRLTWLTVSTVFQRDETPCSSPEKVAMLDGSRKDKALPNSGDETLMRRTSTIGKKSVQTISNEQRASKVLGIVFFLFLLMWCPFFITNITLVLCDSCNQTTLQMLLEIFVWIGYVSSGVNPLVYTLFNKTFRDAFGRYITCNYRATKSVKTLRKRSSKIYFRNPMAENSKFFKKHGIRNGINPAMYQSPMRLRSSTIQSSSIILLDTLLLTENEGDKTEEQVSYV
Sequence of 5-hydroxytryptamine receptor 7 (Homo sapiens) (P34969 whole entry): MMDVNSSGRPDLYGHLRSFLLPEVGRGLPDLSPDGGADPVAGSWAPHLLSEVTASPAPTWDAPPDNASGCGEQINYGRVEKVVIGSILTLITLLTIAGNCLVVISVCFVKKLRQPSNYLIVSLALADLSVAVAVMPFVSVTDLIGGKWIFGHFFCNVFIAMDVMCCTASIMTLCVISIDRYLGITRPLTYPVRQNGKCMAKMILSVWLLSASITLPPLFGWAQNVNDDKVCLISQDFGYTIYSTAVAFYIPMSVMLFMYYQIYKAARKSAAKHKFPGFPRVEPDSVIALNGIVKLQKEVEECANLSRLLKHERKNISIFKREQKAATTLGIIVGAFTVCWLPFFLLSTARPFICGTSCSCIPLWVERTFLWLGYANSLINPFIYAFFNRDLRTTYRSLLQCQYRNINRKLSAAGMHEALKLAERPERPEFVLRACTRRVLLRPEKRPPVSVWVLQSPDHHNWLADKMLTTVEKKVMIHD
Sequence of 5-hydroxytryptamine receptor 5A (Homo sapiens) (P47898 whole entry): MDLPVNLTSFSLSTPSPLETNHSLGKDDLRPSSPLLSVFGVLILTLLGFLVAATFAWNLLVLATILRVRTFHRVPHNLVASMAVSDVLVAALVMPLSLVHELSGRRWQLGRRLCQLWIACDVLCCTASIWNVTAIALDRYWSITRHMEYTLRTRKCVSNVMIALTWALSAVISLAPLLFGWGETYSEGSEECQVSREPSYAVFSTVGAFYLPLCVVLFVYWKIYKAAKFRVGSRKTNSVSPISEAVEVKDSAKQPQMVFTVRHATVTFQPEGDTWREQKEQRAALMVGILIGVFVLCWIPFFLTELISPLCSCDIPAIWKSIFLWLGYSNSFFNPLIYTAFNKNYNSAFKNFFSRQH
Sequence of Sodium-dependent dopamine transporter (Homo sapiens) (Q01959 whole entry): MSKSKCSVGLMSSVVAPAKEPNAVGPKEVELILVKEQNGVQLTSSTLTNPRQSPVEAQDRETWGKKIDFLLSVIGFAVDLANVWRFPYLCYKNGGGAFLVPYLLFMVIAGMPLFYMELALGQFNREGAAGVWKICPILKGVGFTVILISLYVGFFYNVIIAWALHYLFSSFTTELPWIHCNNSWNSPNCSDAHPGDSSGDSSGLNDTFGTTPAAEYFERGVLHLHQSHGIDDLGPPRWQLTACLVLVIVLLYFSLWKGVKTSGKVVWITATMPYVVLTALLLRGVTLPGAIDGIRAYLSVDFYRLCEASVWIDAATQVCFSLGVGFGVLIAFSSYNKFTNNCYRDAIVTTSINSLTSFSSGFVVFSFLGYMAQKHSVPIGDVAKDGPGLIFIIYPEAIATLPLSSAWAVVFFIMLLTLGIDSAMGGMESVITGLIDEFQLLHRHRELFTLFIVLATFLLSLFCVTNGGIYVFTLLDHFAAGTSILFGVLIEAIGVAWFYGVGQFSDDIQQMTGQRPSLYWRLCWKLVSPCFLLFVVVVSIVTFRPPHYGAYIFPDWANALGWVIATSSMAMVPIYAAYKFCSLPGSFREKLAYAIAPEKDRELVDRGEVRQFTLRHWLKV
Sequence of Sodium-dependent serotonin transporter (Homo sapiens) (P31645 whole entry, looked up): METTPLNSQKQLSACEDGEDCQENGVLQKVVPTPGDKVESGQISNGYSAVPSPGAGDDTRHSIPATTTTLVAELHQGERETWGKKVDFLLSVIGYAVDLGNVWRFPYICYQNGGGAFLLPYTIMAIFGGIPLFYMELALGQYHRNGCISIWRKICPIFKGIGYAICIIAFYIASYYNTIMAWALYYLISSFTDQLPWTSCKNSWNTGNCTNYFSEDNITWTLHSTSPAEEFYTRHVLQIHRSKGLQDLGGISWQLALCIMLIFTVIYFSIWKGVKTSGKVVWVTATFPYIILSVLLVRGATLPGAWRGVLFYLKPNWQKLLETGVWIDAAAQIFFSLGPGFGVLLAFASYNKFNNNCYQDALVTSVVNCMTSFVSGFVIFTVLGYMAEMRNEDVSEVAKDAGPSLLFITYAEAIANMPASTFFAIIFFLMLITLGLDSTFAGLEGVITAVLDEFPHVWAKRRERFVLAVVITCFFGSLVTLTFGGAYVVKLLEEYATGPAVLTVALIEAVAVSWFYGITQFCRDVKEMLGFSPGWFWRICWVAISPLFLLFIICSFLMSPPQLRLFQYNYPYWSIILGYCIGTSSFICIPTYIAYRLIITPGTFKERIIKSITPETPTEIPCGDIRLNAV

By Kb is commonly meant the equilibrium dissociation constant of an antagonist, usually derived from a functional assay. In general, inhibition refers to the drop in the measured response relative to a control, in per cent. The term pKi denotes the Ki on a negative log10 scale, so that one unit is a factor of ten. What is called half-life is how long it takes for the measured level to halve. As usually defined, the bioavailability is the share of a dose that reaches the circulation, judged against a reference dose that is usually intravenous. A high value points to much systemic uptake. For orientation: ED50 means the midpoint of the dose-response relation. As to `CC(=O)N1CCC(N(C)C(=O)N[C@H]2CC[C@H](c3cc(F)cc(F)c3)CC2)CC1`, the Kb in [1] is 0.0027 µM. The inhibition in data set [2] was less than 10%; in data set [3], less than 10%; in [4] it was less than 10%; in data set [5], less than 10%; in data set [7] it was less than 25%; in [8], less than 10%. The inhibition in [9] was less than 10%; in [10], less than 10%; in data set [15], less than 25%; in data set [18], less than 10%; in [19], less than 10%. In addition, the Activity entry in the data set with Rattus norvegicus [6], in the data set on Rattus norvegicus [11] and with Rattus norvegicus [12] was “Dose-dependent effect” throughout. Moreover, the pKi in data set [13] and in data set [21] was less than 5.00 in each case. Moreover, the figures for the half-life in data set [14] and in data set [17] were 1.4 h and 24 h, respectively. Moreover, the concentration at 672 h in data set [16] is 13 µM. Further, the bioavailability in [20] worked out at 100%; in data set [22], 94%. Further, the 50% effect level in the data set on Rattus norvegicus [23] (ED50) was put at a dose of 2.3 mg/kg.
